According to ChEMBL document CHEMBL4808182, “Discovery of the Soluble Guanylate Cyclase Activator Runcaciguat (BAY 1101042)” (J Med Chem, 2021):
The source made the active and inactive calls. The rule behind the calls is not given here.

Legend:
[1] = molecular target: T1, Guanylate cyclase soluble subunit alpha-1 (Rattus norvegicus) (UniProt P19686); assay: Activation of recombinant rat sGC alpha1 subunit expressed in CHO cells assessed as induction of [32P-cGMP] formation by measuring fold change at 100 uM using alpha-[32P-GTP] as substrate measured after 6 mins by luminescence assay; details: filed as activator
T1 sequence (whole entry): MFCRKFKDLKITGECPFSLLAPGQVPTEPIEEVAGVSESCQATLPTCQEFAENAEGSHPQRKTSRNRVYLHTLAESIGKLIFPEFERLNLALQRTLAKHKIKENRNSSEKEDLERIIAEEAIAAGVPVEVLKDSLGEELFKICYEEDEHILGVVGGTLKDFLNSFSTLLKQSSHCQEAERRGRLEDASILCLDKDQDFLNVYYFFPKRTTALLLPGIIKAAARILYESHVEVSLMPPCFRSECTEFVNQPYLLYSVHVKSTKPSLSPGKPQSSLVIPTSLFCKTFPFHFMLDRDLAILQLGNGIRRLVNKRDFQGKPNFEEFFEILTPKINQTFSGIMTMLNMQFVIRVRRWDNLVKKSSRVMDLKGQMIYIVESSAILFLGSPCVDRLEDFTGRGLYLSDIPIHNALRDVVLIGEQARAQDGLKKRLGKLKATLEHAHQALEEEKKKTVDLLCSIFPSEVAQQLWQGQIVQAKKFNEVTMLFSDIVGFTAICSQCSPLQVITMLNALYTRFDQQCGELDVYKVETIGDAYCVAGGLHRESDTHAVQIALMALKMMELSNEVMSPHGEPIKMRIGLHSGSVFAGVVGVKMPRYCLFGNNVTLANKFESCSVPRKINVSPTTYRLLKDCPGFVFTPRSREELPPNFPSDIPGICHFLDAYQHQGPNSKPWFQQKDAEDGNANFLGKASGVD
Procedure, shortened: (§1)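 Highly purified recombinant sGC enzyme was tested for stimulation of cGMP production across 0.01 to 100 μM of compound. The read-out was fold activation over basal enzyme activity. The method followed earlier published sGC stimulator/activator characterization.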

[2] = Oral bioavailability in Wistar rat at 0.3 mg/kg measured up to 24 hrs by LC-MS analysis; assay type: ADME, organism-based; details: in vivo
[3] = system: Heart; assay: Reduction in coronary perfusion pressure in heart isolated from Wistar rat at highest concentration relative to control; assay type: functional; set-up: scale not given: the % may be the effect or the level left
Procedure, shortened: (§2)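 Rat hearts in Langendorff perfusion were exposed to 10 nM–10 μM. Coronary perfusion pressure, heart rate, LVDP and +dp/dt were recorded.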

[4] = Volume of distribution at steady state in Wistar rat at 0.3 mg/kg, iv measured up to 24 hrs by LC-MS analysis; assay type: ADME, organism-based; details: in vivo, read-out: Vdss
[5] = Blood clearance in Wistar rat at 0.3 mg/kg, iv measured up to 24 hrs by LC-MS analysis; assay type: ADME, organism-based; details: whole blood
Procedure, shortened: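 Rats dosed iv at 0.3 mg/kg; blood clearance determined.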

[6] = Blood clearance in Beagle dog at 0.3 mg/kg, iv measured up to 24 hrs by LC-MS analysis; assay type: ADME, organism-based, Canis lupus familiaris; details: whole blood
[7] = Volume of distribution at steady state in cynomolgus monkey at 0.1 mg/kg, iv measured up to 24 hrs by LC-MS analysis; assay type: ADME, organism-based, Macaca fascicularis; details: in vivo, read-out: Vdss
[8] = system: Rattus norvegicus; assay: In vivo activation of sGC in po dosed renin-transgenic rat carrying [RenTG(mRRen2)27] gene assessed as increase in creatinine clearance pretreated with NO-synthase inhibitor L-NAME followed by compound administration twice daily for 21 days; assay type: functional, organism-based; details: dose 1-10 mg/kg, time 21.0 day
Procedure, shortened: (§3)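 L-NAME-treated renin transgenic rats were dosed BID. At study end, protein-to-creatinine ratio (mg/mmol) came from urinary protein and creatinine. Creatinine clearance (mL/min) came from plasma and urinary creatinine plus urine volume.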

[9] = system: Rattus norvegicus; assay: Reduction in blood pressure in normotensive Wistar rat at 10 mg/kg, po by radiotelemetry relative to control; assay type: functional; set-up: scale not given: the % may be the effect or the level left
Procedure, shortened: (§4)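 Conscious normotensive rats with telemetric implants received oral doses of 1, 3 or 10 mg/kg. Mean arterial pressure and heart rate were recorded continuously beyond 24 h.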

[10] = Activation of recombinant rat sGC expressed in CHO cells by luminescence assay; assay type: cell-based; details: CHO
Procedure, shortened: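 Stable CHO reporter cell line overexpressing rat sGC; cGMP formation read as luminescence. EC50 from concentration–response. MEC taken as lowest concentration giving at least threefold increase in basal luminescence.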

[11] = Blood clerance in cynomolgus monkey at 0.1 mg/kg, iv measured up to 24 hrs by LC-MS analysis; assay type: ADME, organism-based, Macaca fascicularis; details: whole blood
[12] = system: Rattus norvegicus; assay: Cardioprotective activity in renin-transgenic rat carrying [[…]] gene assessed as reduction in heart hypertrophy at 1 to 10 mg/kg, po bid for 21 days; assay type: functional, organism-based; details: dose 1-10 mg/kg, time 21.0 day
[13] = system: Rattus norvegicus; assay: Effect on blood pressure in normotensive Wistar rat at 1 to 3 mg/kg, po by radiotelemetry; assay type: functional, organism-based; details: dose 1-3 mg/kg
[14] = system: Saphenous artery; assay: Vasorelaxant activity in Chinchilla rabbit saphenous artery assessed as inhibition of phenylephrine-induced contractions; assay type: functional, tissue-based; details: Oryctolagus cuniculus
[15] = system: Coronary artery; assay: Vasorelaxant activity in porcine coronary artery assessed as inhibition of U-46619-induced contractions; assay type: functional, tissue-based; details: Sus scrofa
[16] = system: Rattus norvegicus; assay: In vivo activation of sGC in po dosed renin-transgenic rat carrying [RenTG(mRRen2)27] gene assessed as decrease in proteinuria pretreated with NO-synthase inhibitor L-NAME followed by compound administration twice daily for 21 days; assay type: functional, organism-based; details: dose 1-10 mg/kg, time 21.0 day; procedure, shortened: as §3
[17] = system: Rattus norvegicus; assay: Effect on heart rate in spontaneous hypertensive Wistar rat at 0.1 mg/kg, po by radiotelemetry; assay type: functional, organism-based
Procedure, shortened: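 Spontaneously hypertensive rats were given single oral doses of 0.1–3.0 mg/kg. Mean arterial pressure and heart rate were monitored for at least 24 h post dose, as % change.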

[18] = system: Rattus norvegicus; assay: In vivo activation of sGC in Wistar rate assessed as decrease in blood pressure at 0.03 to 0.1 mg/kg, iv administered as bolus injection; assay type: functional, organism-based; details: dose 0.03-0.1 mg/kg
Procedure, shortened: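 Anaesthetized rats received an iv bolus of 0.03 or 0.1 mg/kg, with or without ODQ pretreatment. Blood pressure and heart rate were recorded over time.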

[19] = system: Heart; assay: Reduction in coronary perfusion pressure in heart isolated from Wistar rat; assay type: functional, tissue-based; details: dose 0.01-10 µM; procedure, shortened: as §2
[20] = molecular target: T1, Guanylate cyclase soluble subunit alpha-1 (Rattus norvegicus); assay: Activation of recombinant rat sGC alpha1 subunit expressed in CHO cells assessed as induction of [32P-cGMP] formation at 0.01 to 100 uM using alpha-[32P-GTP] as substrate measured after 6 mins in presence of ODQ by luminescence assay; assay type: cell-based; details: filed as activator, dose 0.01-100 µM
[21] = system: Rattus norvegicus; assay: Effect on tachycardia reflex in normotensive Wistar rat at 1 to 10 mg/kg, po by radiotelemetry; assay type: functional, organism-based; details: dose 1-10 mg/kg; procedure, shortened: as §4
[22] = species: Rattus norvegicus; assay: Effect on heart rate in Wistar rat; assay type: functional; procedure, shortened: as §2
[23] = molecular target: T1, Guanylate cyclase soluble subunit alpha-1 (Rattus norvegicus); assay: Activation of recombinant rat sGC alpha1 subunit expressed in CHO cells assessed as induction of [32P-cGMP] formation by measuring fold change at 0.01 uM using alpha-[32P-GTP] as substrate measured after 6 mins by luminescence assay; details: filed as activator; procedure, shortened: as §1
[24] = molecular target: T1, Guanylate cyclase soluble subunit alpha-1 (Rattus norvegicus); assay: Activation of recombinant rat sGC alpha1 subunit expressed in CHO cells assessed as induction of [32P-cGMP] formation using alpha-[32P-GTP] as substrate measured after 6 mins by luminescence assay; assay type: cell-based; details: filed as activator

SMILES: C[C@H]([C@H](C(=O)Nc1cc([C@@H](CC(=O)O)C2CC2)ccc1Cl)c1ccc(Cl)cc1)C(F)(F)F [RUNCACIGUAT]
- fold change (FC) [1]: 9.3
- bioavailability [2]: 95%
- Activity [3]: 45%
- Vd [4]: 1.4 L/kg
- clearance [5]: 3.5 mL/min/kg
- clearance [6]: 23.3 mL/min/kg
- Vd [7]: 1.4 L/kg
- Activity [8]: Dose-Dependent Effect
- Activity [9]: <=15%
- EC50 [10]: 11.2 nM
- clearance [11]: 2.67 mL/min/kg
- Activity [12]: Active
- Activity [13]: inactive
- IC50 [14]: 199 nM
- IC50 [15]: 137 nM
- Activity [16]: Dose-Dependent Effect
- Activity [17]: inactive
- Activity [18]: Dose-Dependent Effect
- Activity [19]: Dose-Dependent Effect
- Activity [20]: Active
- Activity [21]: Active
- Activity [22]: inactive
- fold change (FC) [23]: 2.6
- MEC [24]: 1.8 nM
